Values after ≈ are worked out from the molar mass of the structure shown.
Key:
Type in all cases: functional
[1] = system: Helicobacter pylori; experiment: Antibacterial activity against CagA-deficient Helicobacter pylori G204 isolated from chronic gastritis patient after 48 hrs compound exposure followed by incubation on Columbia-blood agar plate for 3 to 5 days
Outline: (§1)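 Compound dissolved in water with 4% DMSO, filter-sterilized, and serially twofold diluted in Brucella broth with 10% bovine fetal serum. Inoculum from 48 h microaerobic Brucella agar-BFS cultures, added at approximately 10^6 CFU/mL final. Broth incubated microaerobically at 37 °C for 24 or 48 h, then each dilution subcultured onto Columbia-blood agar. MBC is the lowest concentration with no growth on subculture. Triplicate; mean ± SD.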

[2] = system: Helicobacter pylori; experiment: Antibacterial activity against CagA-expressing Helicobacter pylori CCUG17874 isolated from chronic gastritis patient after 48 hrs compound exposure followed by incubation on Columbia-blood agar plate for 3 to 5 days; outline: as §1
[3] = system: Helicobacter pylori; experiment: Antibacterial activity against CagA-expressing Helicobacter pylori MDO21 isolated from chronic gastritis patient after 48 hrs compound exposure followed by incubation on Columbia-blood agar plate for 3 to 5 days; outline: as §1
[4] = system: Helicobacter pylori; experiment: Antibacterial activity against CagA-expressing Helicobacter pylori MD6 isolated from chronic gastritis patient after 48 hrs compound exposure followed by incubation on Columbia-blood agar plate for 3 to 5 days; outline: as §1
[5] = system: Helicobacter pylori; experiment: Antibacterial activity against CagA-expressing Helicobacter pylori 328 isolated from chronic gastritis patient after 48 hrs compound exposure followed by incubation on Columbia-blood agar plate for 3 to 5 days; outline: as §1
[6] = system: Helicobacter pylori; experiment: Antibacterial activity against CagA-expressing Helicobacter pylori G27 isolated from chronic gastritis patient after 48 hrs compound exposure followed by incubation on Columbia-blood agar plate for 3 to 5 days; outline: as §1
[7] = system: Helicobacter pylori; experiment: Antibacterial activity against CagA-expressing Helicobacter pylori Ma01 isolated from chronic gastritis patient after 48 hrs compound exposure followed by incubation on Columbia-blood agar plate for 3 to 5 days; outline: as §1
[8] = system: Helicobacter pylori; experiment: Antibacterial activity against CagA-expressing Helicobacter pylori SI10 isolated from chronic gastritis patient after 48 hrs compound exposure followed by incubation on Columbia-blood agar plate for 3 to 5 days
Outline: (§2)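 Broth microdilution MBC against clinical H. pylori isolates (cagA by PCR; stocks kept frozen in Columbia broth with 20% glycerol). Compound dissolved in water with 4% DMSO, filter-sterilized, double diluted in Brucella broth with 10% fetal bovine serum. Inoculum about 10^6 CFU/mL from 48 h microaerobic Brucella agar-BFS cultures. Plates held microaerobically at 37 °C for 24 and 48 h. Each well was then spotted onto Columbia-blood agar for 3-5 days. MBC is the lowest concentration giving no regrowth. Triplicate, mean ± SD.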

[9] = system: Helicobacter pylori; experiment: Antibacterial activity against CagA-expressing Helicobacter pylori G39 isolated from chronic gastritis patient after 48 hrs compound exposure followed by incubation on Columbia-blood agar plate for 3 to 5 days; outline: as §1
[10] = system: Helicobacter pylori; experiment: Antibacterial activity against CagA-expressing Helicobacter pylori G20 isolated from chronic gastritis patient after 48 hrs compound exposure followed by incubation on Columbia-blood agar plate for 3 to 5 days; outline: as §1
[11] = system: Helicobacter pylori; experiment: Antibacterial activity against CagA-expressing Helicobacter pylori 10K isolated from gastric carcinoma patient after 48 hrs compound exposure followed by incubation on Columbia-blood agar plate for 3 to 5 days; outline: as §1
[12] = system: Helicobacter pylori; experiment: Antibacterial activity against CagA-expressing Helicobacter pylori 18K7 isolated from gastric carcinoma patient after 48 hrs compound exposure followed by incubation on Columbia-blood agar plate for 3 to 5 days; outline: as §1
[13] = system: Helicobacter pylori; experiment: Antibacterial activity against CagA-deficient Helicobacter pylori G50 isolated from chronic gastritis patient after 24 hrs compound exposure followed by incubation on Columbia-blood agar plate for 3 to 5 days; outline: as §1
[14] = system: Helicobacter pylori; experiment: Antibacterial activity against CagA-deficient Helicobacter pylori G21b isolated from chronic gastritis patient after 24 hrs compound exposure followed by incubation on Columbia-blood agar plate for 3 to 5 days; outline: as §1
[15] = system: Helicobacter pylori; experiment: Antibacterial activity against CagA-deficient Helicobacter pylori G104 isolated from chronic gastritis patient after 24 hrs compound exposure followed by incubation on Columbia-blood agar plate for 3 to 5 days; outline: as §1
[16] = system: Helicobacter pylori; experiment: Antibacterial activity against CagA-deficient Helicobacter pylori Ba142 isolated from chronic gastritis patient after 24 hrs compound exposure followed by incubation on Columbia-blood agar plate for 3 to 5 days; outline: as §1
[17] = system: Helicobacter pylori; experiment: Antibacterial activity against CagA-deficient Helicobacter pylori NS23 isolated from chronic gastritis patient after 24 hrs compound exposure followed by incubation on Columbia-blood agar plate for 3 to 5 days; outline: as §1
[18] = system: Helicobacter pylori; experiment: Antibacterial activity against CagA-deficient Helicobacter pylori 328 KM isolated from chronic gastritis patient after 24 hrs compound exposure followed by incubation on Columbia-blood agar plate for 3 to 5 days; outline: as §1
[19] = system: Helicobacter pylori; experiment: Antibacterial activity against CagA-deficient Helicobacter pylori G12 isolated from chronic gastritis patient after 24 hrs compound exposure followed by incubation on Columbia-blood agar plate for 3 to 5 days; outline: as §1
[20] = system: Helicobacter pylori; experiment: Antibacterial activity against CagA-deficient Helicobacter pylori G204 isolated from chronic gastritis patient after 24 hrs compound exposure followed by incubation on Columbia-blood agar plate for 3 to 5 days; outline: as §1
[21] = system: Helicobacter pylori; experiment: Antibacterial activity against CagA-expressing Helicobacter pylori CCUG17874 isolated from chronic gastritis patient after 24 hrs compound exposure followed by incubation on Columbia-blood agar plate for 3 to 5 days; outline: as §1
[22] = system: Helicobacter pylori; experiment: Antibacterial activity against CagA-expressing Helicobacter pylori MDO21 isolated from chronic gastritis patient after 24 hrs compound exposure followed by incubation on Columbia-blood agar plate for 3 to 5 days; outline: as §1
[23] = system: Helicobacter pylori; experiment: Antibacterial activity against CagA-expressing Helicobacter pylori MD6 isolated from chronic gastritis patient after 24 hrs compound exposure followed by incubation on Columbia-blood agar plate for 3 to 5 days; outline: as §1
[24] = system: Helicobacter pylori; experiment: Antibacterial activity against CagA-expressing Helicobacter pylori 328 isolated from chronic gastritis patient after 24 hrs compound exposure followed by incubation on Columbia-blood agar plate for 3 to 5 days; outline: as §1
[25] = system: Helicobacter pylori; experiment: Antibacterial activity against CagA-expressing Helicobacter pylori G27 isolated from chronic gastritis patient after 24 hrs compound exposure followed by incubation on Columbia-blood agar plate for 3 to 5 days; outline: as §1
[26] = system: Helicobacter pylori; experiment: Antibacterial activity against CagA-expressing Helicobacter pylori Ma01 isolated from chronic gastritis patient after 24 hrs compound exposure followed by incubation on Columbia-blood agar plate for 3 to 5 days; outline: as §1
[27] = system: Helicobacter pylori; experiment: Antibacterial activity against CagA-expressing Helicobacter pylori SI10 isolated from chronic gastritis patient after 24 hrs compound exposure followed by incubation on Columbia-blood agar plate for 3 to 5 days; outline: as §2
[28] = system: Helicobacter pylori; experiment: Antibacterial activity against CagA-expressing Helicobacter pylori G39 isolated from chronic gastritis patient after 24 hrs compound exposure followed by incubation on Columbia-blood agar plate for 3 to 5 days; outline: as §1
[29] = system: Helicobacter pylori; experiment: Antibacterial activity against CagA-expressing Helicobacter pylori G20 isolated from chronic gastritis patient after 24 hrs compound exposure followed by incubation on Columbia-blood agar plate for 3 to 5 days; outline: as §1
[30] = system: Helicobacter pylori; experiment: Antibacterial activity against CagA-expressing Helicobacter pylori 10K isolated from gastric carcinoma patient after 24 hrs compound exposure followed by incubation on Columbia-blood agar plate for 3 to 5 days; outline: as §1
[31] = system: Helicobacter pylori; experiment: Antibacterial activity against CagA-expressing Helicobacter pylori 18K7 isolated from gastric carcinoma patient after 24 hrs compound exposure followed by incubation on Columbia-blood agar plate for 3 to 5 days; outline: as §1
[32] = system: Helicobacter pylori; experiment: Antibacterial activity against CagA-expressing Helicobacter pylori 10Kb isolated from gastric carcinoma patient after 24 hrs compound exposure followed by incubation on Columbia-blood agar plate for 3 to 5 days; outline: as §1
[33] = system: Helicobacter pylori; experiment: Antibacterial activity against CagA-expressing Helicobacter pylori 17C7 isolated from gastric carcinoma patient after 24 hrs compound exposure followed by incubation on Columbia-blood agar plate for 3 to 5 days; outline: as §1
[34] = system: Helicobacter pylori; experiment: Antibacterial activity against CagA-expressing Helicobacter pylori 18C7 isolated from gastric carcinoma patient after 24 hrs compound exposure followed by incubation on Columbia-blood agar plate for 3 to 5 days; outline: as §1
[35] = system: Helicobacter pylori; experiment: Antibacterial activity against CagA-expressing Helicobacter pylori 4Cb isolated from gastric carcinoma patient after 24 hrs compound exposure followed by incubation on Columbia-blood agar plate for 3 to 5 days; outline: as §1

## Oc1ccc(/C=C/c2cc(O)cc(O)c2)cc1 [RESVERATROL]
[1]
  MBC: 648 µg/mL (≈ 2840 µM)
[2]
  MBC: 295 µg/mL (≈ 1290 µM)
[3]
  MBC: 295 µg/mL (≈ 1290 µM)
[4]
  MBC: 295 µg/mL (≈ 1290 µM)
[5]
  MBC: 295 µg/mL (≈ 1290 µM)
[6]
  MBC: 295 µg/mL (≈ 1290 µM)
[7]
  MBC: 589 µg/mL (≈ 2580 µM)
[8]
  MBC: 295 µg/mL (≈ 1290 µM)
[9]
  MBC: 320 µg/mL (≈ 1400 µM)
[10]
  MBC: 640 µg/mL (≈ 2800 µM)
[11]
  MBC: 74 µg/mL (≈ 324 µM)
[12]
  MBC: 147 µg/mL (≈ 644 µM)
[13]
  MBC: 295 µg/mL (≈ 1290 µM)
[14]
  MBC: 295 µg/mL (≈ 1290 µM)
[15]
  MBC: 295 µg/mL (≈ 1290 µM)
[16]
  MBC: 295 µg/mL (≈ 1290 µM)
[17]
  MBC: 147 µg/mL (≈ 644 µM)
[18]
  MBC: 147 µg/mL (≈ 644 µM)
[19]
  MBC: 648 µg/mL (≈ 2840 µM)
[20]
  MBC: 648 µg/mL (≈ 2840 µM)
[21]
  MBC: 589 µg/mL (≈ 2580 µM)
[22]
  MBC: 295 µg/mL (≈ 1290 µM)
[23]
  MBC: 589 µg/mL (≈ 2580 µM)
[24]
  MBC: 295 µg/mL (≈ 1290 µM)
[25]
  MBC: 295 µg/mL (≈ 1290 µM)
[26]
  MBC: 589 µg/mL (≈ 2580 µM)
[27]
  MBC: 589 µg/mL (≈ 2580 µM)
[28]
  MBC: 640 µg/mL (≈ 2800 µM)
[29]
  MBC: 1280 µg/mL (≈ 5610 µM)
[30]
  MBC: 74 µg/mL (≈ 324 µM)
[31]
  MBC: 147 µg/mL (≈ 644 µM)
[32]
  MBC: 147 µg/mL (≈ 644 µM)
[33]
  MBC: 37 µg/mL (≈ 162 µM)
[34]
  MBC: 37 µg/mL (≈ 162 µM)
[35]
  MBC: 147 µg/mL (≈ 644 µM)
